According to ChEMBL document CHEMBL3612006, “Novel dialkylphosphorylhydrazones: Synthesis, leishmanicidal evaluation and theoretical investigation of the proposed mechanism of action” (Eur J Med Chem, 2015):
The source made the active and inactive calls. The calls are words filed in the database; no cut-off is given here.

Tests used:
Leishmania amazonensis [1] = experiment: Leishmanicidal activity against Leishmania amazonensis MHOM/BR/87/BA125 after 48 hrs; type: functional, organism-based; conditions: MHOM/BR/87/BA125, 48 h
Method in brief: (§1)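 Log-phase promastigotes at 10⁵ per well in medium with 10% heat-inactivated FCS, 2 mM L-glutamine, gentamicin and 2% human urine were grown with compound at 26 °C for 48 h. Parasites were counted by automatic cell counter, with inhibition expressed as % of DMSO-treated control. Triplicates, with experiments repeated at least twice.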

[2] = Cytotoxicity against mouse J774 cells after 48 hrs by MTT assay; type: cell-based; conditions: read-out: LC50
Method in brief: (§2)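 J774 murine macrophages in DMEM with 2 mM L-glutamine, 10 mM HEPES, 10% FCS and gentamicin were seeded at 1.5 × 10⁵ cells/well and attached for 24 h at 37 °C. Cells were exposed to 1, 10 or 100 µM for 48 h, then given MTT for 1 h at 37 °C in the dark. Formazan was dissolved in DMSO and read at 540 nm. Triplicates with growth controls.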

Leishmania braziliensis [3] = experiment: Leishmanicidal activity against Leishmania braziliensis MHOM/BR/01/BA788 after 48 hrs relative to control; type: functional; parameters: concentration or dose not given beside the values; method in brief: as §1
Leishmania amazonensis [4] = experiment: Leishmanicidal activity against Leishmania amazonensis MHOM/BR/87/BA125 after 48 hrs relative to control; type: functional; parameters: concentration or dose not given beside the values; method in brief: as §1
Leishmania braziliensis [5] = experiment: Leishmanicidal activity against Leishmania braziliensis MHOM/BR/01/BA788 after 48 hrs; type: functional, organism-based; conditions: MHOM/BR/01/BA788, 48 h; method in brief: as §1
Leishmania amazonensis [6] = experiment: Antiamastigote activity against Leishmania amazonensis MHOM/BR/87/BA125 infected in BALB/c mouse peritoneal macrophages assessed as inhibition of infection index after 48 hrs by Giemsa staining; type: functional, organism-based
Method in brief: (§3)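 Thioglycollate-elicited BALB/c peritoneal macrophages, 4 × 10⁵ per well on coverslips in DMEM with 10% FBS, adhered overnight and were infected with L. amazonensis promastigotes at 37 °C for 4 h. Free parasites were removed, then compounds were added (1, 10, 100 µM; DMSO ≤0.01%) for 48 h at 37 °C, 5% CO2. Infection index = % infected × mean amastigotes per macrophage.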

Leishmania amazonensis [7] = experiment: Antiamastigote activity against Leishmania amazonensis MHOM/BR/87/BA125 infected in BALB/c assessed as decrease of parasite load in ear at 30 mg/kg, po qd for 28 days measured up to 30 days; type: functional, organism-based
Method in brief: (§4)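 BALB/c mice (n = 5 per group) infected in the ear dermis with 10⁵ L. amazonensis promastigotes, then dosed orally with 30 mg/kg/day in water for 28 days. After treatment, infected ears and draining lymph nodes were excised, homogenized and serially diluted in Schneider medium with 10% FCS for a limiting dilution assay. Groups were compared to control by one-way ANOVA with Dunnett's test.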

Leishmania amazonensis [8] = experiment: Antiamastigote activity against Leishmania amazonensis MHOM/BR/87/BA125 infected in BALB/c assessed as decrease of lesion size in ear at 30 mg/kg, po qd for 28 days measured up to 30 days; type: functional
Method in brief: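 Female BALB/c mice, 6-8 weeks old, inoculated in right ear dermis with 10⁵ stationary-phase L. amazonensis promastigotes in sterile saline. From the second week post-infection, groups of 5 were dosed orally once daily for 28 days at 30 mg/kg/day in water; vehicle control received water orally. Lesion size was taken as infected minus contralateral ear thickness, measured twice weekly by digital caliper.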

Leishmania amazonensis [9] = experiment: Antiamastigote activity against Leishmania amazonensis MHOM/BR/87/BA125 infected in BALB/c mouse peritoneal macrophages assessed as decrease of percentage of infected macrophages at 1 to 100 uM after 48 hrs by Giemsa staining; type: functional, organism-based; method in brief: as §3
Leishmania amazonensis [10] = experiment: Antiamastigote activity against Leishmania amazonensis MHOM/BR/87/BA125 infected in BALB/c assessed as decrease of parasite load in draining lymph nodes at 30 mg/kg, po qd for 28 days measured up to 30 days; type: functional, organism-based; method in brief: as §4
Leishmania amazonensis [11] = experiment: Antiamastigote activity against Leishmania amazonensis MHOM/BR/87/BA125 infected in BALB/c mouse peritoneal macrophages assessed as decrease of number of intracellular parasites per macrophage at 1 to 100 uM after 48 hrs by Giemsa staining; type: functional, organism-based; method in brief: as §3
Leishmania amazonensis [12] = experiment: Antiamastigote activity against Leishmania amazonensis MHOM/BR/87/BA125 infected in BALB/c mouse peritoneal macrophages assessed as inhibition of infection index at 100 uM after 48 hrs by Giemsa staining; type: functional; conditions: MHOM/BR/87/BA125, 48 h; method in brief: as §3
Leishmania amazonensis [13] = experiment: Antiamastigote activity against Leishmania amazonensis MHOM/BR/87/BA125 infected in BALB/c mouse peritoneal macrophages assessed as decrease of percentage of infected macrophages at 100 uM after 48 hrs by Giemsa staining; type: functional; conditions: MHOM/BR/87/BA125, 48 h; method in brief: as §3
Leishmania amazonensis [14] = experiment: Antiamastigote activity against Leishmania amazonensis MHOM/BR/87/BA125 infected in BALB/c mouse peritoneal macrophages assessed as decrease of percentage of infected macrophages at 1 uM after 48 hrs by Giemsa staining; type: functional, organism-based; method in brief: as §3
Leishmania amazonensis [15] = experiment: Antiamastigote activity against Leishmania amazonensis MHOM/BR/87/BA125 infected in BALB/c mouse peritoneal macrophages assessed as decrease of percentage of infected macrophages at 10 to 100 uM after 48 hrs by Giemsa staining; type: functional, organism-based; method in brief: as §3
J774 = experiment: Cytotoxicity against mouse J774 cells at 100 uM after 48 hrs by MTT assay; type: cell-based; conditions: j774, 48 h; method in brief: as §2

SMILES	IC50 (Leishmania amazonensis [1]) [µM]	CC50 at 48 h [2] [µM]	Efficacy (Leishmania braziliensis [3])	Efficacy (Leishmania amazonensis [4])	IC50 (Leishmania braziliensis [5]) [µM]	inhibition (Leishmania amazonensis [6])	Activity (Leishmania amazonensis [7])	Activity (Leishmania amazonensis [8]) [mm]	Activity (Leishmania amazonensis [9])	Activity (Leishmania amazonensis [10])	Activity (Leishmania amazonensis [11])	inhibition at 100 µM (Leishmania amazonensis [12]) [%]	inhibition at 100 µM (Leishmania amazonensis [13]) [%]	Activity (Leishmania amazonensis [14])	Activity (Leishmania amazonensis [15])	Activity (J774) [%]
CC(C)OP(=O)(N/N=C/c1ccncc1)OC(C)C	> 100	> 100	inactive	inactive	> 100	–	–	–	–	–	–	–	–	–	–	–
CC(C)OP(=O)(N/N=C/c1cccnc1)OC(C)C	> 100	> 100	75.9%	inactive	0.4	–	–	–	–	–	–	–	–	–	–	–
CC(C)COP(=O)(N/N=C/c1ccncc1)OCC(C)C	> 100	> 100	84.2%	inactive	0.06	–	–	–	–	–	–	–	–	–	–	–
CCCCOP(=O)(N/N=C/c1cccnc1)OCCCC	53.3	> 100	87.9%	85.6%	5.4	–	–	–	–	–	–	–	–	–	–	–
CCCCOP(=O)(N/N=C/c1ccccn1)OCCCC (mixture of isomers)	6.2	> 100	76.3%	69.5%	0.06	–	–	–	–	–	–	–	–	–	–	–
CC(C)OP(=O)(N/N=C/c1ccccn1)OC(C)C	> 100	> 100	56.3%	inactive	0.7	–	–	–	–	–	–	–	–	–	–	–
CCC(C)OP(=O)(N/N=C/c1cncc(Br)c1)OC(C)CC (stereo not given)	26.3	> 100	92.2%	93.8%	3.6	Dose-dependent effect	inactive	0.0527	Active	Active	Active	99.9	99.3	inactive	Active	–
CCOP(=O)(N/N=C/c1cccnc1)OCC	> 100	> 100	inactive	inactive	> 100	–	–	–	–	–	–	–	–	–	–	–
CCOP(=O)(N/N=C/c1ccccn1)OCC (mixture of isomers)	> 100	> 100	62.1%	inactive	7.5	–	–	–	–	–	–	–	–	–	–	–
CCC(C)OP(=O)(N/N=C/c1c(Cl)cncc1Cl)OC(C)CC (stereo not given)	26	> 100	74.1%	92.4%	0.03	–	–	–	–	–	–	–	–	–	–	20.5
CCCCOP(=O)(N/N=C/c1ccncc1)OCCCC	99.3	> 100	77.2%	45.5%	5.1	–	–	–	–	–	–	–	–	–	–	–
N=C(N)c1ccc(OCCCCCOc2ccc(C(=N)N)cc2)cc1 [PENTAMIDINE]	1.8	> 100	95.7%	93.8%	0.06	–	–	–	–	–	–	–	–	–	–	28.8
CCC(C)OP(=O)(N/N=C/c1cccnc1Br)OC(C)CC (stereo not given)	< 0.001	> 100	80.1%	95.3%	5.2	Dose-dependent effect	Active	0.0804	Active	Active	Active	97.9	82.2	inactive	Active	–
CC(C)COP(=O)(N/N=C/c1ccccn1)OCC(C)C	98.3	> 100	inactive	40.7%	> 100	–	–	–	–	–	–	–	–	–	–	–
CCOP(=O)(N/N=C/c1ccncc1)OCC	> 100	> 100	inactive	inactive	> 100	–	–	–	–	–	–	–	–	–	–	–
CC(C)COP(=O)(N/N=C/c1cccnc1)OCC(C)C	83.3	> 100	81.6%	52.8%	40.7	–	–	–	–	–	–	–	–	–	–	–
CCCCCCCCCCCCCCCCOP(=O)([O-])OCC[N+](C)(C)C [MILTEFOSINE]	3.4	> 100	84.5%	96.3%	0.7	–	Active	–	–	Active	–	100	–	–	–	–
